Experimental data reported in ChEMBL document CHEMBL2401672, “2-[(3aR,4R,5S,7aS)-5-{(1S)-1-[3,5-bis(trifluoromethyl)phenyl]-2-hydroxyethoxy}-4-(2-methylphenyl)octahydro-2H-isoindol-2-yl]-1,3-oxazol-4(5H)-one: a potent human NK1 receptor antagonist with multiple clearance pathways” (J Med Chem, 2013).
Active and inactive are the calls of the source. The calls are words filed in the database; no cut-off is given here.

Legend:
[1] = test system: Rhesus monkey; experiment: Ex vivo NK1 receptor occupancy in rhesus monkey brain assessed as concentration required for 90% occupancy at 67 nM plasma concentration by PET imaging analysis; assay type: functional, Macaca mulatta
[2] = Oral bioavailability in rat at 2 mg/kg; assay type: ADME, organism-based; conditions: in vivo
Summary of the method: (§1)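 Rat PK used 1 mg/kg iv and 2 mg/kg po, while dog and monkey received 0.5 mg/kg iv and 1 mg/kg po. Oral dosing was given as a solution, either in ethanol/PEG400/water (20:40:40, v/v/v) or in Inwittor 742/Tween 80, depending on the compound. Plasma CLp, Vdss, t1/2 and F% were derived from these studies.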

[3] = test system: Rhesus monkey; experiment: Ex vivo NK1 receptor occupancy in rhesus monkey brain assessed as concentration required for 50% occupancy at 13 nM plasma concentration by PET imaging analysis; assay type: functional, Macaca mulatta
[4] = test system: Gerbillinae; experiment: Antagonist activity at NK1 receptor in iv dosed gerbil brain assessed as inhibition of GR73632-induced foot tapping after 1 hr; assay type: functional, organism-based
Summary of the method: (§2)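 Gerbils received the antagonist iv 1 h before central administration of the NK1 agonist GR73632. Hind-foot tapping was scored. ID50 (mg/kg) was derived for blockade of tapping, and plasma and brain IC50 (nM) were derived from drug levels at 1 h […].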

[5] = test system: Gerbillinae; experiment: Antagonist activity at NK1 receptor in iv dosed gerbil assessed as inhibition of GR73632-induced foot tapping after 1 hr; assay type: functional; conditions: read-out: ID50 (the source's name); summary of the method: as §2
[6] = test system: Gerbillinae; experiment: Antagonist activity at NK1 receptor in iv dosed gerbil assessed as inhibition of GR73632-induced foot tapping; assay type: functional, organism-based; summary of the method: as §2
[7] = biological target: T1, Neuromedin-K receptor (Homo sapiens, UniProt P29371); experiment: Binding affinity to human NK3 receptor
T1 sequence (P29371 whole entry): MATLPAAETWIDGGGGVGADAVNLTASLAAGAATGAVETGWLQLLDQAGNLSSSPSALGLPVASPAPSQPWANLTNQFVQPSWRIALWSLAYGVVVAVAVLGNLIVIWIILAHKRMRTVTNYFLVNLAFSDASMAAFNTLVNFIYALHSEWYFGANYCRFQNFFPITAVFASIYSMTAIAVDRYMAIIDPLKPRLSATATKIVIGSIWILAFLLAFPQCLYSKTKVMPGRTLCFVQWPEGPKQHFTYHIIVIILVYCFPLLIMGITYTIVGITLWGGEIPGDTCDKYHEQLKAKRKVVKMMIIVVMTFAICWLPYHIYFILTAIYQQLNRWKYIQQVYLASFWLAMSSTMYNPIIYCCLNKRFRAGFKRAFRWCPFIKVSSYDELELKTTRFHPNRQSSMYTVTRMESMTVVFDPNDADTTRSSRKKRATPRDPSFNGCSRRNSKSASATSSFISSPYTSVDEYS

[8] = biological target: T2, Substance-K receptor (Homo sapiens, UniProt P21452); experiment: Binding affinity to human NK2 receptor
T2 sequence (P21452 whole entry): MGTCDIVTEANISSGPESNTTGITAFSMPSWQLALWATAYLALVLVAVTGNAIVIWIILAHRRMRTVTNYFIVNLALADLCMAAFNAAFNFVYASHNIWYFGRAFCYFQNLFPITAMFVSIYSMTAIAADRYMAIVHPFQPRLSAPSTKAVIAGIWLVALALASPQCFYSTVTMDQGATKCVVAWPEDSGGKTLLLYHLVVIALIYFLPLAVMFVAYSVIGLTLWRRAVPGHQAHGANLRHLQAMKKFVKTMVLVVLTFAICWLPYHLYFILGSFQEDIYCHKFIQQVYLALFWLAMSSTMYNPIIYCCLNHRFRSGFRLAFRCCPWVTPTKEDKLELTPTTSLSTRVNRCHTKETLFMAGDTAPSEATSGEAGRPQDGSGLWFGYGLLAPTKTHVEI

[9] = biological target: T3, Substance-P receptor (Homo sapiens, UniProt P25103); experiment: Antagonist activity at human NK1 receptor expressed in CHO cells assessed as IP1 generation measured as remaining substance P response at 100 nM
[10] = biological target: T4, Nuclear receptor subfamily 1 group I member 2 (Homo sapiens, UniProt O75469); experiment: Agonist activity at human PXR at 3.4 uM relative to rifampicin
T4 sequence (O75469 whole entry): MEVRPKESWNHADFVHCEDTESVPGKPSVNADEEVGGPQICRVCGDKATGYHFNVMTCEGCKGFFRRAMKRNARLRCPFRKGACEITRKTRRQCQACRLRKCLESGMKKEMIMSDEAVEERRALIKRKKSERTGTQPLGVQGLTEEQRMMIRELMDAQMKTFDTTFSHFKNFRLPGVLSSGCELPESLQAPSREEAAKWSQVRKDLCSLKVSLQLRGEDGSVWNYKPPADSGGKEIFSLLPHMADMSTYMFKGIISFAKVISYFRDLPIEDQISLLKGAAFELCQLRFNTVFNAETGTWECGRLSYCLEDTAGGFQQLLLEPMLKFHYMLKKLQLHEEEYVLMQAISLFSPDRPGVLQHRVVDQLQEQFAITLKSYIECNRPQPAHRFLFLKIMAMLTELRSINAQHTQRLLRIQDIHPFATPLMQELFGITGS
Summary of the method: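 PXR agonism was measured in human hepatocytes with test compound at 3.4 μM, and the response was expressed as % relative to rifampicin.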

[11] = biological target: Cytochrome P450 2C9 (Homo sapiens, UniProt P11712); experiment: Inhibition of human CYP2C9; assay type: ADME
[12] = biological target: Cytochrome P450 2D6 (Homo sapiens, UniProt P10635); experiment: Inhibition of human CYP2D6; assay type: ADME
[13] = biological target: Cytochrome P450 3A4 (Homo sapiens, UniProt P08684); experiment: Inhibition of human CYP3A4; assay type: ADME
[14] = biological target: T5, Cytochrome P450 2C8 (Homo sapiens, UniProt P10632); experiment: Inhibition of human CYP2C8; assay type: ADME
T5 sequence (P10632 whole entry): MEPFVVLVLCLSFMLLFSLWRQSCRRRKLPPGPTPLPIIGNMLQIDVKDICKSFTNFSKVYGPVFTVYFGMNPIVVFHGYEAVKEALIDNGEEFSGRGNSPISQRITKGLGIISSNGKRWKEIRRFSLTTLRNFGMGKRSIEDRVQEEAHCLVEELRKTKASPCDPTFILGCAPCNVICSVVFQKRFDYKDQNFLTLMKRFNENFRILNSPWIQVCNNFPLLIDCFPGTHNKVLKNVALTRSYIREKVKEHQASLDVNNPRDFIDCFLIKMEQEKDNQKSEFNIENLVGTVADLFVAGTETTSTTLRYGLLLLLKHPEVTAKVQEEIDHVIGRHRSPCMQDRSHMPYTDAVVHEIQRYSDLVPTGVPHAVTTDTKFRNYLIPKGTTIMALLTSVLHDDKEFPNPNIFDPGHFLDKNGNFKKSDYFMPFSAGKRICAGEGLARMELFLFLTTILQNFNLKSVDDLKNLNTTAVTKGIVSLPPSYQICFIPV

[15] = Metabolic stability in human hepatocytes assessed as compound remaining at 1 uM after 24 hrs; assay type: ADME, cell-based, Hepatocyte; conditions: read-out: Stability
Summary of the method: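 Tritium-labelled compound at 1 μM was incubated with cultured human hepatocytes (300 000 cells per incubation) for 24 h, followed by metabolite profiling.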

[16] = Oral bioavailability in dog 1 mg/kg; assay type: ADME, organism-based, Canis lupus familiaris; conditions: in vivo; summary of the method: as §1
[17] = Oral bioavailability in monkey 1 mg/kg; assay type: ADME, organism-based, Macaca mulatta; conditions: rhesus monkey, in vivo; summary of the method: as §1
[18] = Half life in dog at 0.5 mg/kg, iv and 1 mg/kg, po; assay type: ADME, organism-based, Canis lupus familiaris; conditions: in vivo; summary of the method: as §1
[19] = Half life in monkey at 0.5 mg/kg, iv and 1 mg/kg, po; assay type: ADME, organism-based, Macaca mulatta; conditions: rhesus monkey, in vivo; summary of the method: as §1
[20] = Half life in rat at 1 mg/kg, iv and 2 mg/kg, po; assay type: ADME, organism-based; conditions: in vivo; summary of the method: as §1
[21] = Volume of distribution at steady state in monkey at 0.5 mg/kg, iv and 1 mg/kg, po; assay type: ADME, organism-based, Macaca mulatta; conditions: rhesus monkey, in vivo, read-out: Vdss; summary of the method: as §1
[22] = Volume of distribution at steady state in rat at 1 mg/kg, iv and 2 mg/kg, po; assay type: ADME, organism-based; conditions: in vivo, read-out: Vdss; summary of the method: as §1
[23] = Volume of distribution at steady state in dog at 0.5 mg/kg, iv and 1 mg/kg, po; assay type: ADME, organism-based, Canis lupus familiaris; conditions: in vivo, read-out: Vdss; summary of the method: as §1
[24] = Plasma clearance in monkey at 0.5 mg/kg, iv and 1 mg/kg, po; assay type: ADME, organism-based, Macaca mulatta; conditions: rhesus monkey; summary of the method: as §1
[25] = Plasma clearance in rat at 1 mg/kg, iv and 2 mg/kg, po; assay type: ADME, organism-based; summary of the method: as §1
[26] = Plasma clearance in dog at 0.5 mg/kg, iv and 1 mg/kg, po; assay type: ADME, organism-based, Canis lupus familiaris; summary of the method: as §1
[27] = test system: Gerbillinae; experiment: Antagonist activity at NK1 receptor in iv dosed gerbil plasma assessed as inhibition of GR73632-induced foot tapping after 1 hr; assay type: functional, organism-based; summary of the method: as §2
[28] = biological target: T3, Substance-P receptor; experiment: Displacement of [125I]substance P from human NK1 receptor expressed in CHO cells in presence of human serum; assay type: cell-based
Summary of the method: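 Inhibition of [¹²⁵I]substance P binding to human NK1 receptor in vitro, with 50% human serum added to the binding medium; IC₅₀ (nM) derived.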

T3 sequence (P25103 whole entry): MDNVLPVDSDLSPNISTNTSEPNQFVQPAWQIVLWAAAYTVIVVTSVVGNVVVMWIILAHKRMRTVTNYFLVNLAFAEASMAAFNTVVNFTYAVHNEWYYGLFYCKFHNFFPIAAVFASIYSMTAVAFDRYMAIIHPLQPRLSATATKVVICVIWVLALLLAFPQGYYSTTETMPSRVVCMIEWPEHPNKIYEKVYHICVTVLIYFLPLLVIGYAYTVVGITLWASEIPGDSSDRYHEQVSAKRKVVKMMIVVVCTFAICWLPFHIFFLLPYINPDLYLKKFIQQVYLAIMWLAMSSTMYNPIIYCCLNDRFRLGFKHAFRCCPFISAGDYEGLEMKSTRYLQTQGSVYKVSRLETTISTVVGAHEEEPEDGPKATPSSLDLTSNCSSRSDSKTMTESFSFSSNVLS
Chain of Cytochrome P450 2D6 (P10635 whole entry): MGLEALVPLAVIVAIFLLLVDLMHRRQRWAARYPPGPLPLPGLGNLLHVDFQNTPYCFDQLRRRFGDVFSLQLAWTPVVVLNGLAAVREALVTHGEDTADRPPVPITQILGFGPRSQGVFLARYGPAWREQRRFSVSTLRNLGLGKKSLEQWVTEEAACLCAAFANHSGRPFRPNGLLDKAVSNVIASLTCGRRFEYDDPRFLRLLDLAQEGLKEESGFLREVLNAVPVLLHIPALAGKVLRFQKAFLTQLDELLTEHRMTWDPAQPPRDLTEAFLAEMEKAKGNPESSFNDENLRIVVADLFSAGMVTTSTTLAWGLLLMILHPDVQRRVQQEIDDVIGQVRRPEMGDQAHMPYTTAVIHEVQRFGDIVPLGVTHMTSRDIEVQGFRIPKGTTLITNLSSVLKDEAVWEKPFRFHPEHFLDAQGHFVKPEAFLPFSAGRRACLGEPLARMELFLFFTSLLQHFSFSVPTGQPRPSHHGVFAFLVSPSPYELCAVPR
Chain of Cytochrome P450 2C9 (P11712 whole entry): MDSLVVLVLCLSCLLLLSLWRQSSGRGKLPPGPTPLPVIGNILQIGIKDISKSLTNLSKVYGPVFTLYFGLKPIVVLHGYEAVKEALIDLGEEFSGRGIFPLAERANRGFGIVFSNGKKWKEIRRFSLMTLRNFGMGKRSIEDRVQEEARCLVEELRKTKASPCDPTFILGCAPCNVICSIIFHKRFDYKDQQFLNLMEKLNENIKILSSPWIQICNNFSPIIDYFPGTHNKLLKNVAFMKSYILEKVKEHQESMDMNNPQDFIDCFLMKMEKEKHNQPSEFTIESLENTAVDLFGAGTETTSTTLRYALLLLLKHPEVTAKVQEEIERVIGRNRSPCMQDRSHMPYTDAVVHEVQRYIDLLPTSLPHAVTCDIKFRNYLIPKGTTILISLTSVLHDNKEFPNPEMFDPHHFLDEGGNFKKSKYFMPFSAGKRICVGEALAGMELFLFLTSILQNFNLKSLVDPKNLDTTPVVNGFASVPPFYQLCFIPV
Chain of Cytochrome P450 3A4 (P08684 whole entry): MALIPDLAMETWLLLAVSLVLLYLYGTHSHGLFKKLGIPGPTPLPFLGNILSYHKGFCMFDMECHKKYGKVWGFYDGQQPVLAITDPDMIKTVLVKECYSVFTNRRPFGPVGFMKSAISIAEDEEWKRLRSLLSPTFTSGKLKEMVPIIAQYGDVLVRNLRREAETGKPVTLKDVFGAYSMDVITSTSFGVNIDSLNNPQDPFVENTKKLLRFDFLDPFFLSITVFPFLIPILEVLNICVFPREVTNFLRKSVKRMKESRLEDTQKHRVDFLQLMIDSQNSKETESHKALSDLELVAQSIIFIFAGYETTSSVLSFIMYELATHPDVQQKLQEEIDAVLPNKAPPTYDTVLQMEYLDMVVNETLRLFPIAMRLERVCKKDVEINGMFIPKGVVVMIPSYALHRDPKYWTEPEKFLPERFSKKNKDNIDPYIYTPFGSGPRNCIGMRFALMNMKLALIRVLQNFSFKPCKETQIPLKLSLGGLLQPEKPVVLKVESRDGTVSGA

Question: Which results are given for `C[C@@H](O[C@H]1CC[C@@H]2CN(C3=CC(=O)CC3)C[C@H]2[C@@H]1c1ccc(F)cc1)c1cc(C(F)(F)F)cc(C(F)(F)F)c1` [SERLOPITANT]?
Answer: Occ90 [1]: 67 nM; bioavailability [2]: 40%; Occ50 [3]: 9 nM; IC50 [4]: 7.7 nM; ED50 [5]: 0.08 mg/kg; inhibition [6]: Active; IC50 [7]: 2400 nM; IC50 [8]: 2.4 µM; residual activity [9]: 5%

Question: For `Cc1ccccc1[C@H]1[C@@H]2CN(C3=NC(=O)CO3)C[C@H]2CC[C@@H]1O[C@H](CO)c1cc(C(F)(F)F)cc(C(F)(F)F)c1`, which Occ90 [1] is on record?
Answer: 22 nM

Question: What about the Activity [10] of the same compound?
Answer: 14%

Question: And the IC50 [11]?
Answer: 41 µM

Question: And the IC50 [12]?
Answer: 61 µM

Question: What about the IC50 [13] of the same compound?
Answer: 15 µM

Question: And the IC50 [14]?
Answer: 21 µM

Question: What about the remaining at 24 h, 1 µM [15] of the same compound?
Answer: 68%

Question: And the bioavailability [16]?
Answer: 38%

Question: And the bioavailability [17]?
Answer: 66%

Question: What about the bioavailability [2] of the same compound?
Answer: 92%

Question: What about the half-life [18] of the same compound?
Answer: 660 min

Question: And the half-life [19]?
Answer: 780 min

Question: And the half-life [20]?
Answer: 282 min

Question: And the Vd [21]?
Answer: 5.7 L/kg

Question: And the Vd [22]?
Answer: 3.1 L/kg

Question: And the Vd [23]?
Answer: 1.2 L/kg

Question: And the clearance [24]?
Answer: 8 mL/min/kg

Question: And the clearance [25]?
Answer: 7.5 mL/min/kg

Question: What about the clearance [26] of the same compound?
Answer: 1.4 mL/min/kg

Question: And the Occ50 [3]?
Answer: 13 nM

Question: And the IC50 [4]?
Answer: 8 nM

Question: What about the IC50 [27] of the same compound?
Answer: 5 nM

Question: What about the ED50 [5] of the same compound?
Answer: 0.03 mg/kg

Question: And the inhibition [6]?
Answer: Active

Question: And the IC50 [7]?
Answer: 2500 nM

Question: And the IC50 [8]?
Answer: 7.2 µM

Question: And the IC50 [28]?
Answer: 0.75 nM

Question: And the residual activity [9]?
Answer: 3%
